Experimental data taken from ChEMBL document CHEMBL1158962, “Isolation and characterization of two antimicrobial agents from mace (Myristica fragrans)” (1991).
≈ marks a conversion by molar mass, not a printed value.

Experiments:
Type in all cases: functional
Bacillus subtilis [1] = test: Antimicrobial activity against Bacillus subtilis NCTC 10400 after 24 hrs by agar dilution method; conditions: NCTC 10400, 24 h
How it was run: (§1)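 Agar dilution. Each test substance was first taken at 320 µg per 0.1 ml DMSO, mixed with 10 ml warm nutrient agar (45-50°) and left to set. NCTC bacteria were streaked radially and incubated at 37°. MIC was the lowest drug concentration showing no growth, read at 24 h and at 48 h. Chloramphenicol was the positive control.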

Enterococcus durans [2] = test: Antimicrobial activity against Streptococcus durans NCTC 8307 after 48 hrs by agar dilution method; conditions: NCTC 8307, 48 h; how it was run: as §1
Enterococcus durans [3] = test: Antimicrobial activity against Streptococcus durans NCTC 8307 after 24 hrs by agar dilution method; conditions: NCTC 8307, 24 h; how it was run: as §1
Staphylococcus aureus [4] = test: Antimicrobial activity against Staphylococcus aureus NCTC 6571 after 24 hrs by agar dilution method; conditions: NCTC 6571, 24 h; how it was run: as §1
Staphylococcus aureus [5] = test: Antimicrobial activity against Staphylococcus aureus NCTC 6571 after 48 hrs by agar dilution method; conditions: NCTC 6571, 48 h; how it was run: as §1
Bacillus subtilis [6] = test: Antimicrobial activity against Bacillus subtilis NCTC 10400 after 48 hrs by agar dilution method; conditions: NCTC 10400, 48 h; how it was run: as §1
Candida albicans [7] = test: Antimicrobial activity against Candida albicans ATCC 12301 after 24 hrs by agar dilution method
How it was run: as §1, with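 “C. albicans strains” for “NCTC bacteria”, “30°.” for “37°.”, “with” for “showing”, “Nystatin” for “Chloramphenicol”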

Candida albicans [8] = test: Antimicrobial activity against Candida albicans 3153 after 24 hrs by agar dilution method
How it was run: as §1, with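 “C. albicans strains” for “NCTC bacteria”, “30°.” for “37°.”, “with” for “showing”, “Nystatin” for “Chloramphenicol”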

Candida albicans [9] = test: Antimicrobial activity against Candida albicans 3110 after 24 hrs by agar dilution method
How it was run: as §1, with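 “C. albicans strains” for “NCTC bacteria”, “30°.” for “37°.”, “with” for “showing”, “Nystatin” for “Chloramphenicol”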

Candida albicans [10] = test: Antimicrobial activity against Candida albicans ATCC 12301 after 48 hrs by agar dilution method
How it was run: as §1, with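 “C. albicans strains” for “NCTC bacteria”, “30°.” for “37°.”, “with” for “showing”, “Nystatin” for “Chloramphenicol”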

Candida albicans [11] = test: Antimicrobial activity against Candida albicans 3153 after 48 hrs by agar dilution method
How it was run: as §1, with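 “C. albicans strains” for “NCTC bacteria”, “30°.” for “37°.”, “with” for “showing”, “Nystatin” for “Chloramphenicol”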

Candida albicans [12] = test: Antimicrobial activity against Candida albicans 3110 after 48 hrs by agar dilution method
How it was run: as §1, with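 “C. albicans strains” for “NCTC bacteria”, “30°.” for “37°.”, “with” for “showing”, “Nystatin” for “Chloramphenicol”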

[13] = ATCC 10231, 24 h, in the assay text read “ATCC 10231” for “ATCC 12301”
[14] = Candida albicans, 3110, 24 h, read-out: MIC
[15] = ATCC 10231, 24 h, in the assay text read “ATCC 10231” for “ATCC 12301”, read-out: MIC
[16] = Candida albicans, 3153, 24 h, read-out: MIC
[17] = ATCC 10231, 48 h, in the assay text read “ATCC 10231” for “ATCC 12301”
[18] = ATCC 10231, 48 h, in the assay text read “ATCC 10231” for “ATCC 12301”, read-out: MIC
[19] = Candida albicans, 3153, 48 h, read-out: MIC
[20] = Candida albicans, 3110, 48 h, read-out: MIC

| Compound | MIC (Bacillus subtilis [1]; read-out: MIC) | MIC (Enterococcus durans [2]; read-out: MIC) | MIC (Enterococcus durans [3]; read-out: MIC) | MIC (Staphylococcus aureus [4]; read-out: MIC) | MIC (Staphylococcus aureus [5]; read-out: MIC) | MIC (Bacillus subtilis [6]; read-out: MIC) | MIC (Bacillus subtilis [1]) | MIC (Enterococcus durans [3]) | MIC (Candida albicans [9]; [14]) | MIC (Candida albicans [7]; [15]) | MIC (Candida albicans [8]; [16]) | MIC (Candida albicans [9]; Candida albicans, 3110, 24 h) | also measured |
| --- | --- | --- | --- | --- | --- | --- | --- | --- | --- | --- | --- | --- | --- |
| O=C(N[C@H](CO)[C@H](O)c1ccc([N+](=O)[O-])cc1)C(Cl)Cl [CHLORAMPHENICOL] | 4 µg/mL (≈ 12.4 µM) | 4 µg/mL (≈ 12.4 µM) | 1 µg/mL (≈ 3.09 µM) | 4 µg/mL (≈ 12.4 µM) | 4 µg/mL (≈ 12.4 µM) | 4 µg/mL (≈ 12.4 µM) | – | – | – | – | – | – | – |
| CC(=O)c1c(O)cccc1O | – | – | – | – | – | – | > 32 µg/mL | > 32 µg/mL | < 32 µg/mL | – | – | – | MIC (Candida albicans [7]; [13]): > 32 µg/mL; MIC (Staphylococcus aureus [4]): > 32 µg/mL; MIC (Candida albicans [8]; Candida albicans, 3153, 24 h): > 32 µg/mL |
| NYSTATIN | – | – | – | – | – | – | – | – | – | – | – | – | MIC (Candida albicans [10]): 4 µg/mL; MIC (Candida albicans [7]): 2 µg/mL; MIC (Candida albicans [11]): 4 µg/mL; MIC (Candida albicans [8]): 2 µg/mL; MIC (Candida albicans [12]): 4 µg/mL; MIC (Candida albicans [9]): 2 µg/mL |
| COc1ccc(CCCCCCCCC(=O)c2c(OC)cccc2OC)cc1 | – | – | – | – | – | – | > 32 µg/mL | > 32 µg/mL | – | < 32 µg/mL | < 32 µg/mL | > 32 µg/mL | MIC (Staphylococcus aureus [4]): > 32 µg/mL |
| Oc1ccc(CCCCCCCCC(O)c2c(O)cccc2O)cc1 (centres undefined) | 4 µg/mL (≈ 11.6 µM) | 16 µg/mL (≈ 46.5 µM) | 8 µg/mL (≈ 23.2 µM) | 8 µg/mL (≈ 23.2 µM) | 16 µg/mL (≈ 46.5 µM) | 4 µg/mL (≈ 11.6 µM) | – | – | – | – | 32 µg/mL (≈ 92.9 µM) | > 32 µg/mL | MIC (Candida albicans [10]; [17]): > 32 µg/mL; MIC (Candida albicans [7]; [13]): > 32 µg/mL; MIC (Candida albicans [11]; Candida albicans, 3153, 48 h): > 32 µg/mL; MIC (Candida albicans [12]; Candida albicans, 3110, 48 h): > 32 µg/mL |
| COc1ccc(CCCCCCCCC(=O)c2c(O)cccc2OC)cc1 | – | – | – | – | – | – | > 32 µg/mL | > 32 µg/mL | – | < 32 µg/mL | < 32 µg/mL | > 32 µg/mL | MIC (Staphylococcus aureus [4]): > 32 µg/mL |
| O=C(CCCCCCCCc1ccc(O)c(O)c1)c1c(O)cccc1O [MALABARICONE C] | 2 µg/mL (≈ 5.58 µM) | 8 µg/mL (≈ 22.3 µM) | 4 µg/mL (≈ 11.2 µM) | 4 µg/mL (≈ 11.2 µM) | 8 µg/mL (≈ 22.3 µM) | 2 µg/mL (≈ 5.58 µM) | – | – | 8 µg/mL (≈ 22.3 µM) | 32 µg/mL (≈ 89.3 µM) | 8 µg/mL (≈ 22.3 µM) | – | MIC (Candida albicans [10]; [18]): 32 µg/mL (≈ 89.3 µM); MIC (Candida albicans [11]; [19]): 8 µg/mL (≈ 22.3 µM); MIC (Candida albicans [12]; [20]): 8 µg/mL (≈ 22.3 µM) |
| O=C(CCCCCCCCc1ccc(O)cc1)c1c(O)cccc1O [MALABARICONE B] | 1 µg/mL (≈ 2.92 µM) | 2 µg/mL (≈ 5.84 µM) | 1 µg/mL (≈ 2.92 µM) | 1 µg/mL (≈ 2.92 µM) | 1 µg/mL (≈ 2.92 µM) | 1 µg/mL (≈ 2.92 µM) | – | – | 8 µg/mL (≈ 23.4 µM) | 16 µg/mL (≈ 46.7 µM) | 4 µg/mL (≈ 11.7 µM) | – | MIC (Candida albicans [10]; [18]): 16 µg/mL (≈ 46.7 µM); MIC (Candida albicans [11]; [19]): 8 µg/mL (≈ 23.4 µM); MIC (Candida albicans [12]; [20]): 8 µg/mL (≈ 23.4 µM) |
| Oc1ccc(CCCCCCCCCc2c(O)cccc2O)cc1 | 4 µg/mL (≈ 12.2 µM) | 8 µg/mL (≈ 24.4 µM) | 4 µg/mL (≈ 12.2 µM) | 4 µg/mL (≈ 12.2 µM) | 4 µg/mL (≈ 12.2 µM) | 4 µg/mL (≈ 12.2 µM) | – | – | 8 µg/mL (≈ 24.4 µM) | 16 µg/mL (≈ 48.7 µM) | 8 µg/mL (≈ 24.4 µM) | – | MIC (Candida albicans [10]; [18]): 16 µg/mL (≈ 48.7 µM); MIC (Candida albicans [11]; [19]): 8 µg/mL (≈ 24.4 µM); MIC (Candida albicans [12]; [20]): 8 µg/mL (≈ 24.4 µM) |
| COc1cccc(O)c1C(=O)CCCCCCCCc1ccc(O)cc1 | 4 µg/mL (≈ 11.2 µM) | 4 µg/mL (≈ 11.2 µM) | 2 µg/mL (≈ 5.61 µM) | 4 µg/mL (≈ 11.2 µM) | 4 µg/mL (≈ 11.2 µM) | 4 µg/mL (≈ 11.2 µM) | – | – | – | – | – | > 32 µg/mL | MIC (Candida albicans [7]; [13]): > 32 µg/mL; MIC (Candida albicans [8]; Candida albicans, 3153, 24 h): > 32 µg/mL |
| COc1cccc(OC)c1C(=O)CCCCCCCCc1ccc(O)cc1 | – | – | – | 32 µg/mL (≈ 86.4 µM) | – | – | > 32 µg/mL | > 32 µg/mL | < 32 µg/mL | < 32 µg/mL | – | – | MIC (Candida albicans [10]; [17]): > 32 µg/mL; MIC (Enterococcus durans [2]): > 32 µg/mL; MIC (Candida albicans [11]; Candida albicans, 3153, 48 h): > 32 µg/mL; MIC (Staphylococcus aureus [5]): > 32 µg/mL; MIC (Candida albicans [8]; Candida albicans, 3153, 24 h): > 32 µg/mL; MIC (Bacillus subtilis [6]): > 32 µg/mL; MIC (Candida albicans [12]; Candida albicans, 3110, 48 h): > 32 µg/mL |
